Source: ChEMBL document CHEMBL1255392, “Pharmacokinetics of acyclovir and its metabolites in cerebrospinal fluid and systemic circulation after administration of high-dose valacyclovir in subjects with normal and impaired renal function” (Antimicrob Agents Chemother, 2010)

How the values were obtained:
[1] = tested on: Homo sapiens; experiment: Drug level in human CSF with chronic kidney disease assessed as 8-OH acyclovir level at 1500 mg, po every 12 hrs measured after fifth dose by LC/MS; type: ADME, organism-based; details: in vivo, read-out: Drug uptake
Outline: (§1)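 Three CKD adults (CrCl ~15–30 ml/min) fasted around the final dose. Lumbar intrathecal catheter CSF and EDTA venous blood were taken predose and at 0.5–8 h plus 12 h, then stored at −70°C. Metabolites in serum/CSF were measured by SPE with isotope-labelled internal standards, reversed-phase HPLC and positive-ion MRM MS.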

[2] = tested on: Homo sapiens; experiment: AUC (0 to 12 hrs) in human systemic circulation with chronic kidney disease assessed as 8-OH-ACV level at 1500 mg, po every 12 hrs measured after fifth dose by LC/MS; type: ADME, organism-based; set-up: dose 1500 mg, time < 12 hr, route oral; details: in vivo; outline: as §1
[3] = tested on: Homo sapiens; experiment: Drug level in human plasma with normal renal function assessed as 8-OH acyclovir level at 2000 mg, po every 6 hrs measured after fifth dose by LC/MS; type: ADME, organism-based; details: in vivo, read-out: Drug uptake
Outline: (§2)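 Six volunteers with normal renal function fasted from 8 h before to 2 h after the fifth dose. Intrathecal-catheter CSF and venous blood were sampled at 0–8 h and stored at −70°C. Noncompartmental Cmax, tmax and AUCτ (0–6 h) were derived; Cavg = AUCτ/τ.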

[4] = tested on: Homo sapiens; experiment: Ratio of Cmax in human CSF to Cmax in human plasma with normal renal function assessed as 8-OH-ACV level at 2000 mg, po every 6 hrs measured after fifth dose by LC/MS; type: ADME, organism-based
Outline: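 For each normal-renal-function subject, the metabolite CSF Cmax was divided by the serum Cmax from samples taken 0–8 h after the fifth dose. Both were measured by LC/MS with isotope-labelled internal standards, and the ratio is given as mean ± SD.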

[5] = tested on: Homo sapiens; experiment: Ratio of Cmax in human CSF to Cmax in human plasma with chronic kidney disease assessed as 8-OH-ACV level at 1500 mg, po every 12 hrs measured after fifth dose by LC/MS; type: ADME, organism-based
[6] = tested on: Homo sapiens; experiment: Cmax in human systemic circulation with normal renal function assessed as 8-OH-ACV level at 2000 mg, po every 6 hrs measured after fifth dose by LC/MS; type: ADME, organism-based; set-up: dose 2000 mg, route oral; details: in vivo; outline: as §2
[7] = tested on: Homo sapiens; experiment: Tmax in human CSF with chronic kidney disease assessed as 8-OH-ACV level at 1500 mg, po every 12 hrs measured after fifth dose by LC/MS; type: ADME, organism-based, Cerebrospinal fluid; details: in vivo; outline: as §1
[8] = tested on: Homo sapiens; experiment: Drug level in human plasma with chronic kidney disease assessed as 8-OH acyclovir level at 1500 mg, po every 12 hrs measured after fifth dose by LC/MS; type: ADME, organism-based; details: in vivo, read-out: Drug uptake; outline: as §1
[9] = tested on: Homo sapiens; experiment: Cmax in human CSF with normal renal function assessed as 8-OH-ACV level at 2000 mg, po every 6 hrs measured after fifth dose by LC/MS; type: ADME, organism-based, Cerebrospinal fluid; set-up: dose 2000 mg, route oral; details: in vivo; outline: as §2
[10] = tested on: Homo sapiens; experiment: Tmax in human systemic circulation with normal renal function assessed as 8-OH-ACV level at 2000 mg, po every 6 hrs measured after fifth dose by LC/MS; type: ADME, organism-based; details: in vivo; outline: as §2
[11] = tested on: Homo sapiens; experiment: Tmax in human CSF with normal renal function assessed as 8-OH-ACV level at 2000 mg, po every 6 hrs measured after fifth dose by LC/MS; type: ADME, organism-based, Cerebrospinal fluid; details: in vivo; outline: as §2
[12] = tested on: Homo sapiens; experiment: AUC (0 to 12 hrs) in human CSF with chronic kidney disease assessed as 8-OH-ACV level at 1500 mg, po every 12 hrs measured after fifth dose by LC/MS; type: ADME, organism-based; set-up: dose 1500 mg, time < 12 hr, route oral; details: in vivo; outline: as §1
[13] = tested on: Homo sapiens; experiment: AUC (0 to 6 hrs) in human CSF with normal renal function assessed as 8-OH-ACV level at 2000 mg, po every 6 hrs measured after fifth dose by LC/MS; type: ADME, organism-based; set-up: dose 2000 mg, time < 6 hr, route oral; details: in vivo; outline: as §2
[14] = tested on: Homo sapiens; experiment: Tmax in human systemic circulation with chronic kidney disease assessed as 8-OH-ACV level at 1500 mg, po every 12 hrs measured after fifth dose by LC/MS; type: ADME, organism-based; details: in vivo; outline: as §1
[15] = tested on: Homo sapiens; experiment: Drug level in human CSF with normal renal function assessed as 8-OH acyclovir level at 2000 mg, po every 6 hrs measured after fifth dose by LC/MS; type: ADME, organism-based; details: in vivo, read-out: Drug uptake; outline: as §2
[16] = tested on: Homo sapiens; experiment: Cmax in human CSF with chronic kidney disease assessed as 8-OH-ACV level at 1500 mg, po every 12 hrs measured after fifth dose by LC/MS; type: ADME, organism-based, Cerebrospinal fluid; set-up: dose 1500 mg, route oral; details: in vivo; outline: as §1
[17] = tested on: Homo sapiens; experiment: Cmax in human systemic circulation with chronic kidney disease assessed as 8-OH-ACV level at 1500 mg, po every 12 hrs measured after fifth dose by LC/MS; type: ADME, organism-based; set-up: dose 1500 mg, route oral; details: in vivo; outline: as §1
[18] = tested on: Homo sapiens; experiment: AUC (0 to 6 hrs) in human systemic circulation with normal renal function assessed as 8-OH-ACV level at 2000 mg, po every 6 hrs measured after fifth dose by LC/MS; type: ADME, organism-based, Plasma; set-up: dose 2000 mg, time < 6 hr, route oral; details: in vivo; outline: as §2
[19] = Tmax in human CSF with chronic kidney disease at 1500 mg, po every 12 hrs measured after fifth dose by radioimmunoassay; type: ADME, organism-based, Cerebrospinal fluid
Outline: (§3)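 CKD subjects (n=3) received an oral dose every 12 h for 5 doses. CSF was drawn through an indwelling lumbar catheter predose and at 0.5, 1, 1.5, 2, 3, 4, 6, 8 and 12 h after the fifth dose. Acyclovir was quantified by automated scintillation proximity radioimmunoassay with a monoclonal antibody; the standard curve was 1.4–90 ng/ml and LLQ 14.1 ng/ml. Noncompartmental parameters were calculated over 0–12 h.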

[20] = Tmax in human systemic circulation with normal renal function at 2000 mg, po every 6 hrs measured after fifth dose by radioimmunoassay; type: ADME, organism-based; details: plasma
Outline: (§4)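 Six subjects with normal renal function took valacyclovir 2,000 mg orally every 6 h for 5 doses, fasting from 8 h before to 2 h after the fifth dose. Plasma was drawn at 0, 0.5, 1, 1.5, 2, 3, 4, 6 and 8 h. Acyclovir was measured by scintillation proximity radioimmunoassay (LLQ 14.1 ng/ml). Noncompartmental analysis gave AUC over 0–6 h, Cmax and tmax, with Cavg = AUCτ/τ.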

[21] = Tmax in human systemic circulation with chronic kidney disease at 1500 mg, po every 12 hrs measured after fifth dose by radioimmunoassay; type: ADME, organism-based; details: plasma
Outline: (§5)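 Three chronic kidney disease subjects (CrCl ∼15 to 30 ml/min) took valacyclovir 1,500 mg orally every 12 h for 5 doses, fasting from 8 h before to 2 h after the fifth dose. Plasma was drawn at 0, 0.5, 1, 1.5, 2, 3, 4, 6, 8 and 12 h. Acyclovir was measured by scintillation proximity radioimmunoassay.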

[22] = Drug level in human CSF with chronic kidney disease at 1500 mg, po every 12 hrs measured after fifth dose by radioimmunoassay; type: ADME, organism-based; details: read-out: Drug uptake; outline: as §3
[23] = AUC (0 to 6 hrs) in human CSF with normal renal function at 2000 mg, po every 6 hrs measured after fifth dose by radioimmunoassay; type: ADME, organism-based; set-up: time < 6 hr, dose 2000 mg, route oral
Outline: (§6)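 Normal-renal-function subjects (n=6) took an oral dose every 6 h for 5 doses. Serial lumbar-catheter CSF was collected on ice predose through 8 h after the last dose. Acyclovir was assayed by scintillation proximity radioimmunoassay validated for CSF (range 1.4–90 ng/ml; 1:10 dilution; LLQ 14.1 ng/ml). Cmax, tmax and AUCτ over 0–6 h were computed noncompartmentally.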

[24] = Drug level in human plasma with chronic kidney disease at 1500 mg, po every 12 hrs measured after fifth dose by radioimmunoassay; type: ADME, organism-based; details: read-out: Drug uptake; outline: as §5
[25] = Cmax in human CSF with normal renal function at 2000 mg, po every 6 hrs measured after fifth dose by radioimmunoassay; type: ADME, organism-based, Cerebrospinal fluid; set-up: dose 2000 mg, route oral; outline: as §6
[26] = Drug level in human plasma with normal renal function at 2000 mg, po every 6 hrs measured after fifth dose by radioimmunoassay; type: ADME, organism-based; details: read-out: Drug uptake; outline: as §4
[27] = Cmax in human systemic circulation with chronic kidney disease at 1500 mg, po every 12 hrs measured after fifth dose by radioimmunoassay; type: ADME, organism-based; set-up: dose 1500 mg, route oral; details: plasma; outline: as §5
[28] = Tmax in human CSF with normal renal function at 2000 mg, po every 6 hrs measured after fifth dose by radioimmunoassay; type: ADME, organism-based, Cerebrospinal fluid; outline: as §6
[29] = Drug level in human CSF with normal renal function at 2000 mg, po every 6 hrs measured after fifth dose by radioimmunoassay; type: ADME, organism-based; details: read-out: Drug uptake; outline: as §6
[30] = Cmax in human CSF with chronic kidney disease at 1500 mg, po every 12 hrs measured after fifth dose by radioimmunoassay; type: ADME, organism-based, Cerebrospinal fluid; set-up: dose 1500 mg, route oral; outline: as §3
[31] = AUC (0 to 12 hrs) in human CSF with chronic kidney disease at 1500 mg, po every 12 hrs measured after fifth dose by radioimmunoassay; type: ADME, organism-based; set-up: time < 12 hr, dose 1500 mg, route oral; outline: as §3
[32] = AUC (0 to 12 hrs) in human systemic circulation with chronic kidney disease at 1500 mg, po every 12 hrs measured after fifth dose by radioimmunoassay; type: ADME, organism-based; set-up: dose 1500 mg, time < 12 hr, route oral; details: plasma; outline: as §5
[33] = Cmax in human systemic circulation with normal renal function at 2000 mg, po every 6 hrs measured after fifth dose by radioimmunoassay; type: ADME, organism-based; set-up: dose 2000 mg, route oral; details: plasma; outline: as §4
[34] = AUC (0 to 6 hrs) in human systemic circulation with normal renal function at 2000 mg, po every 6 hrs measured after fifth dose by radioimmunoassay; type: ADME, organism-based; set-up: time < 6 hr, dose 2000 mg, route oral; details: plasma; outline: as §4

Nc1nc2c(nc(O)n2COCCO)c(=O)[nH]1
concentration [1]: 0.26 µM | AUC [2]: 17 µM·h | concentration [3]: 0.24 µM | Ratio [4]: 0.2 | Ratio [5]: 0.19 | Cmax [6]: 0.32 µM | Tmax [7]: 7 h | concentration [8]: 1.4 µM | Cmax [9]: 0.062 µM | Tmax [10]: 3.5 h | Tmax [11]: 2.4 h | AUC [12]: 3.1 µM·h | AUC [13]: 0.34 µM·h | Tmax [14]: 4 h | concentration [15]: 0.06 µM | Cmax [16]: 0.29 µM | Cmax [17]: 1.6 µM | AUC [18]: 1.4 µM·h

Nc1nc2c(ncn2COCCO)c(=O)[nH]1 [ACYCLOVIR]
Tmax [19]: 5.3 h | Tmax [20]: 2.1 h | Tmax [21]: 2 h | concentration at 12 h [22]: 13.3 µM | AUC at 6 h [23]: 37 µM·h | concentration at 12 h [24]: 48 µM | Cmax [25]: 7.8 µM | concentration at 6 h [26]: 23 µM | Cmax [27]: 82 µM | Tmax [28]: 2.3 h | concentration at 6 h [29]: 6.25 µM | Cmax [30]: 16 µM | AUC at 12 h [31]: 159 µM·h | AUC at 12 h [32]: 577 µM·h | Cmax [33]: 42 µM | AUC at 6 h [34]: 137 µM·h
